Data on three molecules can be found in ChEMBL document CHEMBL1148368, “Synthesis and antitumor activity of quinonoid derivatives of cannabinoids” (2004).

For assay [1], the system named is Jurkat. Kind of assay: Inhibition of the growth of Jurkat lymphoma cells at 12.5-25.0 ug/ml concentration. It is filed as functional, Homo sapiens. In short, it runs like this: (§1)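 Lymphoma cells were suspended in RPMI 1640 with 20% heat-inactivated FCS, 2 mM L-glutamine, penicillin and streptomycin at 37 °C in 5% CO2. Cells were plated at 0.02×10^6 per well with varied quinone concentrations. MTT reduction was measured on day 3. Five replicate wells were used per concentration, in 2–3 repeat experiments. Inhibition is expressed as % versus 0.5% ethanol vehicle wells.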

In assay [2] the test system is Raji. Description: Inhibition of the growth of Raji lymphoma cells at 12.5-25.0 ug/ml concentration. It is filed as functional, Homo sapiens. In outline: as §1
The subject of assay [3] is Raji. Description: Inhibition of the growth of Raji lymphoma cells at 6.25 ug/ml concentration. Particulars: Homo sapiens. The class given is functional. In outline:
as §1

A further assay concerns SNB-19. Description: Concentration of compound required to inhibit the growth of SNB-19 cells. The class given is functional, cell-based. Particulars: Homo sapiens. In outline: (§2)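 Adherent/epithelial cancer cells were grown in RPMI 1640 with 10% heat-inactivated FCS, 2 mM L-glutamine, penicillin and streptomycin at 37 °C in 5% CO2. Cells were seeded at 0.02×10^6 per well with varied quinone concentrations. MTT readout was taken after 3 days. Five replicate wells were used per concentration, in 2–3 repeat experiments. Results are % inhibition versus untreated wells given 0.5% ethanol vehicle.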

The subject of another assay is HT-29. Description: Inhibition of the growth of HT-29 colon cancer cells at 3.125 ug/ml concentration. It is filed as functional. As to conditions: Homo sapiens. In short, it runs like this:
as §2

Assay [4] deals with Jurkat. Description: Inhibition of the growth of Jurkat lymphoma cells at 0.2 ug/ml concentration. The class given is functional. Particulars: Homo sapiens. In short, it runs like this:
as §1

Assay [5] deals with Jurkat. Description: Inhibition of the growth of Jurkat lymphoma cells at 1.56 ug/ml concentration. It is filed as functional. Particulars: Homo sapiens. In short, it runs like this: as §1
A further assay deals with MCF7. Kind of assay: Inhibition of the growth of MCF-7 mammary cancer cells at 3.125 ug/ml concentration. The class given is functional. As to conditions: Homo sapiens. In outline: as §2
Assay [6] relates to Raji. Description: Inhibition of the growth of Raji lymphoma cells at 0.2 ug/ml concentration. Particulars: Homo sapiens. It is filed as functional. In outline: as §1
The subject of assay [7] is Raji. Description: Inhibition of the growth of Raji lymphoma cells at 1.56 ug/ml concentration. The class given is functional. Particulars: Homo sapiens. In short, it runs like this:
as §1

Each structure is given as a SMILES string.

For the molecule `CCCCCC1=CC(=O)C2=C(OC(C)(C)c3ccc(C)cc32)C1=O`, the Inhibition in the assay with Jurkat [1] and with Raji [2] was 50% in each case. For the same molecule, the inhibition at 6.25 µg/mL with Raji [3] turned out to be 50%.
`CCCCCC1=CC(=O)C2=C(OC(C)(C)[C@@H]3CC=C(C)C[C@@H]23)C1=O` registered a Concentration in the assay on SNB-19 of 100 µg/mL.
Regarding `C=C(C)C1CCC(C)=C[C@H]1C1=C(O)C=C(CCCCC)C(=O)C1=O` (stereo not given in full), the inhibition at 3.125 µg/mL with HT-29 and in the assay on MCF7 was 50% in each case. Also, the inhibition at 0.2 µg/mL in the assay on Jurkat [4] and with Raji [6] was 50% each time. The inhibition at 1.56 µg/mL with Jurkat [5] and with Raji [7] was 80% each time.

By Inhibition is commonly meant the drop in the measured response relative to a control, in per cent. Low values mean little suppression, high ones strong suppression. The term inhibition denotes the drop in the measured response relative to a control, in per cent. A low value points to little suppression.
